# Source: PubChem
# Jurkat NFkB inh: inhibitors of induced NF-kB luciferase reporter, primary screen, TCR NF-kB activation inhibitor project, cell-based, luminescence, uHTS | 0.53% of 330,000 active | Jurkat, PMA/ionomycin-induced NF-kB luciferase reporter | inhibition, % at 4 µM; in the data active = inhibition above about 50%
# CHOP inh: inhibitors of CHOP promoter induction, primary screen, cell-based, unfolded protein response, luciferase reporter; CHO-K1 CHOP-promoter luciferase, tunicamycin-induced, 15-18 h; inhibition, % at 10 µM; 3.8% of 220,000 active; AID 2732, 2010;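 active = compounds that reduced the stress-induced luciferase reporter signal by more than about 70% of percent inhibition, limit read from the data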;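 also: 0% = tunicamycin plus vehicle and 100% = wells without tunicamycin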
# XBP1 UPR activ: activators of adaptive XBP1 UPR arm, primary screen, cell-based, CHO-XBP1 luciferase reporter, luminescence, uHTS; IRE1-XBP1 UPR activation; percent of tunicamycin response, DMSO as zero; 0.33% of 330,000 active; activation, % at 20 µM;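 active = versus positive control, 20 µM dose yields 30% or more activation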;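 also: 100% = tunicamycin at 10 µg/mL and 0% = DMSO only wells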
#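 Material: IRE1-XBP1 luciferase reporter CHO line / Quantity: one thousand reporter cells per well / Buffer or medium: F12 with 10% serum / Compound: 20 µM single concentration, DMSO 1% / Times: 6 h treatment, 37 °C / Detection: Steady-Glo luciferase glow luminescence, 10 min after reagent addition / Benchmarks: tunicamycin high, DMSO low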
# 697 NFkB inh: inhibitors of PMA/ionomycin-induced NF-kB reporter, 697 cells, primary screen, B-cell NF-kB inhibitor project, cell-based, luminescence, uHTS; inhibition, % at 4 µM; 697 B-cell NF-kB luciferase reporter, 16 h; 0.33% of 330,000 active; AID 435022, 2010; in the data active = inhibition above about 35%
# Gli-Sufu block: Gli-Sufu pathway antagonists, primary screen, luciferase luminescence, Sufu-KO-LIGHT cells, uHTS; Sufu-KO-LIGHT fibroblasts, Gli luciferase reporter luminescence; inhibition, % at 5 µM; 0.74% of 340,000 active; AID 588413, 2011;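 active = inhibition above about 55%, limit read from the data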;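 also: 0% = DMSO-treated cells and 100% = wells with medium but no cells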
# CHOP UPR activ: activators of apoptotic CHOP UPR arm, primary screen, cell-based, CHO-CHOP luciferase reporter, luminescence, uHTS; AID 449763, 2010; UPR activation; percent of tunicamycin response over DMSO baseline; activation, % at 10 µM; 0.34% of 330,000 active;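 active = at 10 µM dose, activation of 40% or more, normalized to positive control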;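 also: 100% = tunicamycin at 10 µg/mL and 0% = DMSO alone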
#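 Assay system: CHO cells with stable CHOP pathway luciferase reporter; Buffer or medium: F12 plus 10% serum; Times: 16-18 h cell attachment, then 6 h compound exposure, 37 °C; Signal: luciferase luminescence; Read-out basis: percent activation relative to tunicamycin control; Control set: tunicamycin high control, DMSO low control.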
# Gli-Sufu confirm: Gli-SUFU pathway antagonists, confirmation, single concentration, luciferase luminescence, Sufu-KO-LIGHT cells; shares compounds with Gli-Sufu block; Gli luciferase reporter; inhibition, % at 5 µM; 40% of 2,500 active; AID 602428, 2012;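 active = mean inhibition at 5 µM reaching about 45%, limit read from the data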;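 also: plate controls were DMSO-treated cells for no effect and wells lacking cells for full effect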
# SufuKO cytotox: cytotoxicity in Sufu-KO-LIGHT cells, confirmation, cytotoxicity control for Gli-SUFU antagonist project, cell-based, ATP luminescence, single concentration; 32% of 2,500 active; cytotoxicity, % at 5 µM; shares compounds with Gli-Sufu block;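 active = mean cytotoxicity at 5 µM above about 25%, limit read from the data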;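 also: cells exposed to compound overnight for roughly 16 to 18 hours; plate controls were DMSO wells with cells for no effect and medium without cells for full effect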
# Wnt3a cs: Wnt3a reporter signal inhibition, confirmation, counter-screen for Gli-SUFU antagonist project, Wnt-LIGHT cells, luminescence, single concentration; shares compounds with Gli-Sufu block; Wnt3a-driven luciferase reporter; inhibition, % at 6.25 µM; 20% of 2,500 active; AID 651995, 2013;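 active = mean inhibition above about 25%, limit read from the data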
# An asterisk follows results filed as active; / = no result shown. The list is not random: actives were taken first. Their share in the collection is about 3.9%.
SMILES,Jurkat NFkB inh,CHOP inh,XBP1 UPR activ,697 NFkB inh,Gli-Sufu block,CHOP UPR activ,Gli-Sufu confirm,SufuKO cytotox,Wnt3a cs
COC(=O)CN1C(=S)N(c2ccc(Cl)cc2)C(=O)C1CC(=O)Nc1ccc(F)cc1 (stereo not drawn),0.5,29.1,-2.4,3.7,8.9,0.9,/,/,/
C=CCN(CC=C)S(=O)(=O)c1ccc(NC(=S)NC(=O)Cc2ccc(OC)cc2)cc1,9.4,62.2,-1.0,3.7,69.1*,2.4,15.6,17.1,24.2
CCOC(=O)C1(CCc2ccccc2)CCN(Cc2cccc3nccnc23)CC1,17.2,60.5,-2.4,-20.3,54.7,0.6,30.0,4.3,-57.8
Cc1ccc(/C=C/C2=NN(Cc3ccccc3)C(=O)CC2)cc1,1.5,11.0,-1.5,16.7,-27.4,0.4,/,/,/
CCOc1ccc(-n2c(-c3ccccc3)c[nH]c2=S)cc1,-3.9,/,-0.5,-4.9,-13.1,4.1,/,/,/
Clc1ccc(-n2ncc3c(NCCN4CCOCC4)ncnc32)cc1,-19.0,-37.0,-4.6,-45.0,53.9,-4.9,66.3*,17.6,58.7*
COCCSc1nc(N)c(NC(=O)c2ccco2)c(=O)[nH]1,16.0,/,-2.3,0.2,-4.2,0.1,/,/,/
C=CCN(C(=O)Cn1nc(C)n2c(cc3cc(C)ccc32)c1=O)c1ccccc1,5.2,/,-0.3,-20.9,63.4*,4.3,24.3,18.0,-24.5
CCCCSc1nc2sc3c(c2c(=O)n1-c1ccc(C)cc1)CCN(C)C3,15.3,/,0.1,-54.4,50.0,2.2,49.4*,20.7,-9.7
Cc1ccc(-c2noc(C3CCCN(C(=O)c4ccc(C(C)(C)C)cc4)C3)n2)o1 (stereo not drawn),12.3,/,-1.3,-10.8,50.3,0.3,33.7,0.6,-68.5
Cc1ccc(NC(=O)CC(NCC2CCCO2)C(=O)O)cc1C (stereo not drawn),2.4,-13.6,-3.2,-3.7,56.9*,-0.2,20.6,-2.1,13.6
Cc1ccc2oc(-c3cccc(NC(=O)c4ccccn4)c3)nc2c1,/,/,/,/,-19.6,/,/,/,/
Cc1cccc(N2CCN(C(=O)CCNS(=O)(=O)c3ccc4c(c3)oc(=O)n4C)CC2)c1C,10.9,/,-6.9,-37.1,14.4,3.9,/,/,/
CCc1nn(CCCC(=O)NCc2ccccc2Br)c(=O)c2cc3occc3n12,-1.2,/,4.1,-10.8,82.1*,0.4,24.6,3.0,-3.5
CNS(=O)(=O)c1ccc2c(c1)C(=O)c1cc(S(=O)(=O)NC)ccc1CC2,5.6,/,2.0,-10.7,-10.9,0.2,/,/,/
Cc1ccc(CN2CCc3c(OCc4ccc(F)cc4)cccc3C2=O)cc1,16.2,68.7,-1.7,-2.5,13.9,2.4,/,/,/
CC(C)Cc1ccc(C(C)C(=O)Nc2cccnc2)cc1 (stereo not drawn),44.8,/,-5.6,-13.3,65.7*,0.8,44.5,18.9,19.3
CCc1nnc(NC(=O)CSc2nnc(-c3ccccc3O)o2)s1,-6.5,-3.8,-0.1,-10.6,-6.0,-0.1,/,/,/
O=C(Cn1cc(C(=O)c2ccco2)c2ccccc21)Nc1ccccc1F,-0.9,17.1,-1.9,19.4,60.3*,-0.4,72.7*,25.0,12.5
CC(C)(C)N(Cc1ccccc1)C(=O)COC(=O)c1ccccc1SCC(=O)N1CCCC1,2.3,/,-0.3,8.9,6.6,0.2,/,/,/
Cc1ccc(C#CC[N+]2(CC#Cc3ccc(C)cc3)CCCCC2)cc1,29.2,35.7,-1.1,19.0,87.8*,-0.6,88.8*,39.1*,-6.6
COn1c(SCC(N)=O)nc2ccccc2c1=O,1.4,-5.0,-4.3,3.7,9.7,-0.8,/,/,/
Cc1nc(Nc2nc(CSc3ccc(Cl)cc3)cc(=O)[nH]2)nc2ccccc12,7.9,47.8,7.0,-0.1,11.2,3.6,/,/,/
CCN(C(=O)Cn1cnc2ccccc2c1=O)C1CCS(=O)(=O)C1 (stereo not drawn),13.6,/,-3.7,9.5,-7.6,0.3,/,/,/
N#C/C(=C(/O)c1ccc([N+](=O)[O-])s1)c1nc2ccccc2[nH]1,-23.4,11.4,0.5,-49.6,53.5,0.5,59.3*,21.1,33.0*
SMILES,Jurkat NFkB inh,CHOP inh,XBP1 UPR activ,697 NFkB inh,Gli-Sufu block,CHOP UPR activ,Gli-Sufu confirm,SufuKO cytotox,Wnt3a cs
N#CCSc1nnc(-c2ccc(S(=O)(=O)N3CCOCC3)cc2)n1CC1CCCO1 (stereo not drawn),5.9,2.0,1.6,5.1,94.0*,0.3,30.3,2.5,9.8
COc1ccc(-n2cc(-c3ccccc3)[n+]3c2CCCCC3)cc1,32.4,6.0,-3.1,-12.3,85.2*,0.8,87.2*,28.2*,37.1*
C=CCn1c(SCC(=O)N2c3ccccc3Sc3ccccc32)nnc1-c1ccco1,19.1,-8.4,-0.1,15.2,0.4,0.5,/,/,/
Cc1ccc2nc(N3C(=O)C(O)=C(C(=O)c4cc5ccccc5o4)C3c3cccs3)sc2c1 (stereo not drawn),-140.5,33.6,2.3,-246.5,-49.4,4.6,/,/,/
CC(=O)Nc1cccc(NC(=O)Cc2ccc3ccccc3c2)c1,-18.7,/,-1.9,-23.7,-25.2,0.8,/,/,/
Cc1ccc(S(=O)(=O)NCCC(=O)N2CCCCCCC2)cc1,-8.9,/,1.2,0.7,95.5*,0.5,12.5,1.2,-10.9
COc1ccc(CCN(C)S(=O)(=O)c2ccc(Cl)nc2)cc1OC,-5.8,33.7,-0.6,5.2,20.2,-0.5,/,/,/
O=C(c1ccc2c(=O)n(C3CCCC3)c(=S)[nH]c2c1)N1CCCCCC1,15.6,16.1,-0.3,-26.1,56.9*,1.2,51.4*,34.6*,-24.4
Nc1cn(C2OC(CO)C(O)C2O)c(=O)[nH]c1=O (stereo not drawn),-12.2,/,-1.8,-3.9,-1.4,-1.6,/,/,/
CCN1CCN(/C=N/c2nc3c(s2)CCCC3)CC1,-5.4,63.5,-8.8,-59.0,52.7,-9.6,69.7*,21.9,80.3*
